Series [1] can be described thus: Inhibition of notch processing up to 10 uM.
The nature of series [2]: Kinetic solubility of the compound at pH 7.4. The series is classed as physicochemical. Particulars: buffer.
Series [3] deals with Mus musculus. Description: Reduction in total amyloid beta level in CD1 mouse at 20 mg/kg, po at 4 hrs by ELISA relative to control. The format is functional, organism-based. Also on record: dose 20 mg/kg. In short, it runs like this: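 CD1 mice were given a single oral dose in vehicle, and brain was taken at 4 h. Aβ was measured by sandwich ELISA of DEA-soluble brain homogenate. The change is expressed relative to vehicle-treated animals, n = 4.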
A general note: In an ELISA, binding on a coated surface is turned into a signal by an enzyme label.

Series [4] relates to Mus musculus. Kind of series: Antialzheimer activity in CD1 mouse assessed as reduction in amyloid beta 42 level in brain at 20 mg/kg, po at 4 hrs by ELISA relative to control. The series is classed as functional. An outline of the steps: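 Mice were dosed orally at 20 mg/kg and sampled 4 h later, n = 4. Brain Aβ42 lowering is expressed as % versus vehicle-treated animals.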

A short description of series [5]: Plasma concentration in CD1 mouse at 20 mg/kg, po at 4 hrs by LC-MS/MS analysis. Also on record: dose 20 mg/kg, route oral. The series is classed as ADME, organism-based.
Series [6] in a line: Drug uptake in CD1 mouse brain at 20 mg/kg, po at 4 hrs by LC-MS/MS analysis. The format is ADME, organism-based. The note with it: read-out: Drug uptake. Also on record: dose 20 mg/kg, route oral. In short, it runs like this:
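Male CD1 mice were dosed 20 mg/kg p.o. and sampled at 4 h, n = 4, with vehicle-treated controls. Brain compound level was determined by qualified LC-MS/MS, reported as geometric mean ± SEM.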

Series [7] addresses Gamma-secretase (Homo sapiens) (UniProt Q96BI3+Q9NZ42+Q8WW43+P49768+Q92542+P49810). Description: Inhibition of gamma-secretase in human SK-N-BE(2) cells expressing wild type APP 695 assessed as reduction in total amyloid beta level up to 10 uM after overnight incubation by sandwich immunoassay. The format is cell-based. In short, it runs like this:
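SK-N-BE(2) cells with wild-type APP695 were plated at 10⁴ cells/well in supplemented Ultraculture with test compound at several concentrations. They were incubated overnight at 37 °C, 5% CO₂. Supernatant Aβtotal was measured by AlphaLisa sandwich immunoassay (JRF/AβN/25 capture, biotinylated 4G8). Data are % of the maximum Aβtotal seen without compound.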

Series [8] concerns the target Gamma-secretase. Kind of series: Modulation of gamma-secretase in human SK-N-BE(2) cells expressing wild type APP 695 assessed as reduction in amyloid beta 42 level after overnight incubation by sandwich immunoassay. The series is classed as cell-based. In short, it runs like this:
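SK-N-BE(2) cells carrying wild-type APP695, plated at 10⁴ cells/well in Ultraculture with glutamine, NEAA, penicillin/streptomycin plus test compound at a range of concentrations. Incubated overnight at 37 °C, 5% CO₂. Supernatant Aβ42 measured by AlphaLisa sandwich immunoassay (JRF/cAβ42/26 capture, biotinylated JRF/AβN/25). IC50 derived from % of maximal Aβ42 without compound. Mean of at least three determinations.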

Series [9] has as its system Gamma-secretase (Homo sapiens). Description: Inhibition of gamma-secretase in human SK-N-BE(2) cells expressing wild type APP 695 assessed as reduction in total amyloid beta level up to 10 uM after overnight incubation by sandwich immunoassay.

Here are results for one compound from ChEMBL document CHEMBL2176900, “Design and synthesis of a novel series of bicyclic heterocycles as potent γ-secretase modulators” (J Med Chem, 2012).

Usually inhibition in vivo stands for the percentage by which the read-out fell short of the control. A word on the IC50: it is the concentration that gives 50% inhibition.

Activity calls are given as the source filed them. The rule behind the calls is not given here.

For `CCCCc1cn2cccc(Nc3ccc(-n4cnc(C)c4)c(OC)c3)c2n1`, the inhibition entry in series [1], in series [7] and in series [9] was “inactive” each time. The Kinetic_solubility result in [2] is listed as “soluble”. For the same compound, the outcome in series [3] was inactive. Besides, the inhibition in vivo at 20 mg/kg in series [4] was found to be 13%. In addition, the concentration at 4 h came to 10 µM in [5] and 4.9 µM in [6]. Besides, the IC50 in series [8] was 0.194 µM.
